Measured values taken from ChEMBL document CHEMBL1629676, “Inhibitory and bactericidal activities of daptomycin, vancomycin, and teicoplanin against methicillin-resistant Staphylococcus aureus isolates collected from 1985 to 2007” (2009).
≈ marks a conversion by molar mass, not a printed value.

Columns and labels:
Staphylococcus aureus [1] = test: Antimicrobial activity against methicillin-resistant Staphylococcus aureus by broth dilution assay; assay type: functional
Staphylococcus aureus [2] = test: Antimicrobial activity against methicillin-resistant Staphylococcus aureus assessed as >=3log10 CFU/ml reduction in bacterial growth after 24 to 48 hrs by CLSI method; assay type: functional
Method in brief: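 MBC per CLSI: entire 0.1 ml from the MIC well and from wells 4 dilutions above the MIC spread on blood agar, dried 20 min, then spread evenly; incubated 35 to 37°C for 24 to 48 h. MBC taken as the lowest dilution giving ≥99.9% (≥3-log10 CFU/ml) reduction versus the growth control count.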

| Compound | MIC50 (Staphylococcus aureus [1]) | MIC90 (Staphylococcus aureus [1]) | MBC50 (Staphylococcus aureus [2]) | MBC90 (Staphylococcus aureus [2]) |
| --- | --- | --- | --- | --- |
| CC(=O)N[C@@H]1[C@H](Oc2c3cc4cc2Oc2ccc(cc2Cl)[C@@H](O[C@@H]2O[C@@H](CO)[C@@H](O)[C@H](O)[C@@H]2NC(C)=O)[C@@H]2NC(=O)[C@H](NC(=O)[C@@H]4NC(=O)[C@H]4NC(=O)[C@@H](Cc5ccc(c(Cl)c5)O3)NC(=O)[C@H](N)c3ccc(O)c(c3)Oc3cc(O)cc4c3)c3ccc(O)c(c3)-c3c(O[C@H]4O[C@H](CO)[C@@H](O)[C@@H](O)[C@@H]4O)cc(O)cc3[C@@H](C(=O)O)NC2=O)O[C@@H](CO)[C@@H](O)[C@@H]1O | 1 µg/mL (≈ 0.566 µM) | 1 µg/mL (≈ 0.566 µM) | 2 µg/mL (≈ 1.13 µM) | 32 µg/mL (≈ 18.1 µM) |
| CCCCCCCCCC(=O)N[C@@H](Cc1c[nH]c2ccccc12)C(=O)N[C@H](CC(N)=O)C(=O)N[C@@H](CC(=O)O)C(=O)N[C@@H]1C(=O)NCC(=O)N[C@@H](CCCN)C(=O)N[C@@H](CC(=O)O)C(=O)N[C@H](C)C(=O)N[C@@H](CC(=O)O)C(=O)NCC(=O)N[C@H](CO)C(=O)N[C@@H]([C@H](C)CC(=O)O)C(=O)N[C@@H](CC(=O)c2ccccc2N)C(=O)O[C@@H]1C | 0.5 µg/mL (≈ 0.309 µM) | 0.5 µg/mL (≈ 0.309 µM) | 0.5 µg/mL (≈ 0.309 µM) | 1 µg/mL (≈ 0.617 µM) |
| CN[C@H](CC(C)C)C(=O)N[C@H]1C(=O)N[C@@H](CC(N)=O)C(=O)N[C@H]2C(=O)N[C@H]3C(=O)N[C@H](C(=O)N[C@H](C(=O)O)c4cc(O)cc(O)c4-c4cc3ccc4O)[C@H](O)c3ccc(c(Cl)c3)Oc3cc2cc(c3O[C@@H]2O[C@H](CO)[C@@H](O)[C@H](O)[C@H]2O[C@H]2C[C@](C)(N)[C@H](O)[C@H](C)O2)Oc2ccc(cc2Cl)[C@H]1O [VANCOMYCIN] | 1 µg/mL (≈ 0.69 µM) | 1 µg/mL (≈ 0.69 µM) | 1 µg/mL (≈ 0.69 µM) | 1 µg/mL (≈ 0.69 µM) |
